How the values were obtained:
[1] = target: T1, Voltage-gated L-type calcium channel (Rattus norvegicus, UniProt P22002+Q02485+P27732); experiment: Inhibition of [3H]nitrendipine binding at L-type [Ca2+] channel in rat cortex homogenate by 50%.
How it was run: (§1)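 Cerebral cortex from male Sprague-Dawley rats, homogenized in 50 mM Na-Hepes pH 7.4 and washed five times by centrifugation at 48000g. Bound ligand collected by rapid filtration and counted. IC50 by log-probit analysis, converted to Ki by the Prusoff method. At least three experiments in triplicate.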

[2] = target: T1, Voltage-gated L-type calcium channel; experiment: Calcium antagonistic activity by measuring [3H]nitrendipine displacement at calcium channel in rat cortex homogenate; assay type: functional, tissue-based; how it was run: as §1
[3] = organism: Cavia porcellus; experiment: Inotropic negative potency on spontaneously beating right atrium of guinea pig; assay type: functional, Cardiac atrium
How it was run: (§2)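 Spontaneously beating right atria from guinea pigs (300-400 g) in oxygenated Tyrode (95% O2-5% CO2), 35 °C, pH 7.4, recorded isometrically. Compounds from DMSO diluted in PSS (DMSO ≤0.3%), added cumulatively at 0.1-100 µM once steady state was reached.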

[4] = target: T2, Voltage-dependent L-type calcium channel subunit alpha-1C (Rattus norvegicus, UniProt P22002); experiment: Calcium antagonistic activity by measuring [3H]nitrendipine displacement from rat heart L-type [Ca2+] channel; assay type: functional
T2 sequence (P22002 whole entry, the tested form may be a part): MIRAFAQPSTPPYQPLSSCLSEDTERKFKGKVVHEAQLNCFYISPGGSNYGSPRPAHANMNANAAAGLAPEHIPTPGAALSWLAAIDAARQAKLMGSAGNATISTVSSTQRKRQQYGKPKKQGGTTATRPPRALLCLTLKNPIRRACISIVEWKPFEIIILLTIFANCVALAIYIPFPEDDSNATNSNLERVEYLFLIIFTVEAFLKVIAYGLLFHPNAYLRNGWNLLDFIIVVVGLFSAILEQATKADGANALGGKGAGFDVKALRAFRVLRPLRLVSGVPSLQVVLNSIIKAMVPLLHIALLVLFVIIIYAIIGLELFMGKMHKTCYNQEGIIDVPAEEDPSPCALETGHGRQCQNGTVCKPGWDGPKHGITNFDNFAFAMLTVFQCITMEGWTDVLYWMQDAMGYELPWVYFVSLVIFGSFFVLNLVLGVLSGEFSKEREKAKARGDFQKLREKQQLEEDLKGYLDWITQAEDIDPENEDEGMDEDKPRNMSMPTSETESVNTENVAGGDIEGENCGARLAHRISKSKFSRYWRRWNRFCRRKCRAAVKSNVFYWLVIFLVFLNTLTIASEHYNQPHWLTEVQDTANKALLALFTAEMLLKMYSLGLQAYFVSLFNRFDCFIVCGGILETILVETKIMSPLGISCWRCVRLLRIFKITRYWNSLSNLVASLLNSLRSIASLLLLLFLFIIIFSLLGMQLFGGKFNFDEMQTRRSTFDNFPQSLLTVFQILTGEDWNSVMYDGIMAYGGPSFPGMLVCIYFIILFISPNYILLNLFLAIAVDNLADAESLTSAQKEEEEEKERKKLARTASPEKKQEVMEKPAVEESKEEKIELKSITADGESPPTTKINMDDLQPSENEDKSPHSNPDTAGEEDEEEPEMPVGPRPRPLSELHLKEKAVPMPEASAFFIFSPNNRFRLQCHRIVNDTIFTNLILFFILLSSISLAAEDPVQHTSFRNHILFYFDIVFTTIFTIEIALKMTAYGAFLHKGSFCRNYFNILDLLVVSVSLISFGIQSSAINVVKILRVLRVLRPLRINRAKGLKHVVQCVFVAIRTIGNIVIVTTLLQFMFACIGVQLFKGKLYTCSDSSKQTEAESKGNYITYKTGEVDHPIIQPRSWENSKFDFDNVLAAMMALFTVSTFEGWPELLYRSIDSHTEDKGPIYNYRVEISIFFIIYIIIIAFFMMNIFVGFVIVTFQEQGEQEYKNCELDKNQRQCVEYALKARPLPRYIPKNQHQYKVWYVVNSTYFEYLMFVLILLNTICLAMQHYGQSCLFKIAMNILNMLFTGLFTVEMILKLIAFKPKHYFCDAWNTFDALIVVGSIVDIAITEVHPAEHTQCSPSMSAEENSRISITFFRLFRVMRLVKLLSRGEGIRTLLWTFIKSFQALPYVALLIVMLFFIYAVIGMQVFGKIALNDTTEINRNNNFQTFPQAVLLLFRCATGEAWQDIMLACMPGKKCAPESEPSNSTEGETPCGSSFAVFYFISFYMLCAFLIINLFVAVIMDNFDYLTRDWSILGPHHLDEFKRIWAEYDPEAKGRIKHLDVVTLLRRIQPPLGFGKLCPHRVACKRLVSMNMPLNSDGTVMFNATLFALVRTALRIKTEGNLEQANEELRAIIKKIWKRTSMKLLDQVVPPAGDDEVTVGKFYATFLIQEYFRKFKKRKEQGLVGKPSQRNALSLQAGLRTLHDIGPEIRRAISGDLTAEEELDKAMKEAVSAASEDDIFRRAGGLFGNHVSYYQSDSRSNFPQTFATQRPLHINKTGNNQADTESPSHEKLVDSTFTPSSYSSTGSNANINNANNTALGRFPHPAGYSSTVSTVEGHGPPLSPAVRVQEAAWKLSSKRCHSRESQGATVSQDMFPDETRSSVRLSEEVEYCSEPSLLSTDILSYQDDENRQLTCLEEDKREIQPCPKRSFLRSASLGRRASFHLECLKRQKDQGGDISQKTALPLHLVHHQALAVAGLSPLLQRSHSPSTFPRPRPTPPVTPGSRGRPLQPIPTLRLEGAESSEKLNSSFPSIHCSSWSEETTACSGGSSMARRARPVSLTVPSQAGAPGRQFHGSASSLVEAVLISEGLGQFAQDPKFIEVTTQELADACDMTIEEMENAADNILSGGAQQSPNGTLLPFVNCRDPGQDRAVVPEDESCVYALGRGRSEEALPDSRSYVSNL
How it was run: (§3)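 Rat hearts perfused through the aorta with ice-cold saline, homogenized in 50 mM Na-Hepes pH 7.4, filtered through cheesecloth and washed five times at 48000g. Incubated 90 min at 0 °C in the dark with [3H]nitrendipine. Six displacer concentrations used, separated by filtration. IC50 by log-probit analysis, converted to Ki by Cheng-Prusoff. At least three experiments in triplicate.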

[5] = organism: Cavia porcellus; experiment: The compound was tested for the negative chronotropic activity on isolated guinea pig spontaneously beating right atrium at 10e-4 M.; assay type: functional, Cardiac atrium; how it was run: as §2
[6] = organism: Cavia porcellus; experiment: Tested for the calcium antagonistic activity on K+-depolarized guinea pig aortic strips at 5*10e-5 M.; assay type: functional, Aorta
How it was run: (§4)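 Guinea pig aortic strips held at 1 g resting force and equilibrated 1 h in PSS. Contracted with 80 mM KCl (K+ replacing Na+). At plateau (about 30 min), compounds in DMSO were added cumulatively at 0.1-500 µM. Relaxation of isometric force measured.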

[7] = organism: Cavia porcellus; experiment: Inotropic negative potency on stimulated guinea pig left atrium; assay type: functional; details: Cardiac atrium, read-out: ED50 (the source's name)
How it was run: (§5)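 Guinea pig left atria driven at 1 Hz with 0.6-0.8 ms pulses at […], in oxygenated Tyrode at 35 °C, pH 7.4. Isometric force recorded. Cumulative compound additions of 0.1-100 µM from DMSO stock (bath DMSO ≤0.3%), each after steady state. Potency from log concentration-response curves by probit analysis, n = 6-8.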

[8] = organism: Cavia porcellus; experiment: The compound was tested for the negative inotropic activity on isolated guinea pig left atrium at 5*10e-5 M; assay type: functional, Cardiac atrium; how it was run: as §5
[9] = organism: Cavia porcellus; experiment: Tested for the negative chronotropic activity on isolated guinea pig spontaneously beating right atrium at 5*10e-5 M.; assay type: functional, Cardiac atrium; how it was run: as §2
[10] = organism: Cavia porcellus; experiment: Tested for the negative inotropic activity on isolated guinea pig left atrium at 10e-4 M; assay type: functional, Cardiac atrium; how it was run: as §5
[11] = target: T1, Voltage-gated L-type calcium channel; experiment: Calcium antagonistic activity by measuring [3H]nitrendipine displacement at L-type [Ca2+] channel in rat cortex homogenate; assay type: functional, tissue-based; how it was run: as §1
[12] = organism: Cavia porcellus; experiment: Tested for the calcium antagonistic activity on K+-depolarized guinea pig aortic strips at 10e-4 M.; assay type: functional; details: Aorta; how it was run: as §4
[13] = organism: Cavia porcellus; experiment: The compound was tested for the negative chronotropic activity on isolated guinea pig spontaneously beating right atrium at 10e-5 M.; assay type: functional, Cardiac atrium; how it was run: as §2
[14] = target: T2, Voltage-dependent L-type calcium channel subunit alpha-1C; experiment: The compound was tested for calcium antagonistic activity by measuring [3H]nitrendipine displacement from rat heart L-type calcium channels; Not active; assay type: functional; how it was run: as §3
[15] = organism: Cavia porcellus; experiment: The compound was tested for the calcium antagonistic activity on K+-depolarized guinea pig aortic strips; assay type: functional; details: Aorta; how it was run: as §4
[16] = organism: Cavia porcellus; experiment: Tested for the negative inotropic activity on isolated guinea pig left atrium at 10e-5 M; assay type: functional, Cardiac atrium; how it was run: as §5
[17] = organism: Cavia porcellus; experiment: Inotropic negative potency on stimulated guinea pig left atrium.; assay type: functional; details: Cardiac atrium, read-out: ED50 (the source's name); how it was run: as §5
[18] = organism: Cavia porcellus; experiment: Inotropic negative potency on stimulated guinea pig left atrium.(value in parentheses indicate 95% confidence limit*10e-6).; assay type: functional; details: Cardiac atrium, read-out: ED50 (the source's name); how it was run: as §5
[19] = organism: Cavia porcellus; experiment: The compound was tested for the negative inotropic activity on isolated guinea pig left atrium at 5*10e-6 M; assay type: functional, Cardiac atrium; how it was run: as §5
[20] = organism: Cavia porcellus; experiment: Inotropic negative potency on spontaneously beating right atrium of guinea pig, activity is expressed as […] values; assay type: functional, Cardiac atrium; how it was run: as §2
[21] = organism: Cavia porcellus; experiment: The compound was tested for the calcium antagonistic activity on K+-depolarized guinea pig aortic strips at 10e-4 M.; assay type: functional; details: Aorta; how it was run: as §4
[22] = organism: Cavia porcellus; experiment: Inotropic negative potency on spontaneously beating right atrium of guinea pig.(value in parentheses indicate 95% confidence limit*10e-6).; assay type: functional, Cardiac atrium; how it was run: as §2

| Compound | IC50 [1] | EC50 [7] | Ki [11] | Decrease [9] | inhibition at 100 µM [12] | other results |
| --- | --- | --- | --- | --- | --- | --- |
| COc1ccc(C2Sc3ccccc3-n3cccc32)cc1 (stereo unspecified) | > 5 µM | – | – | – | – | – |
| COc1ccc(C2(c3ccc(OC)cc3)Sc3ccccc3-n3cccc32)cc1 | > 5 µM | – | – | – | – | – |
| COc1ccc(C2Oc3ccccc3-n3c(CN(C)C)ccc32)cc1 (stereo unspecified) | 4.67 µM | 0.92 µM | 1.75 µM | – | 24% | Decrease [13]: 22%; Ki [14]: Not Active; Decrease [10]: 69% |
| COc1ccc([C@H]2Sc3ccccc3N3C(=O)CC[C@H]23)cc1 | 0.0044 µM | 1.2 µM | 0.002 µM | 39% | 32% | Ki [4]: 0.035 µM; Decrease [10]: 60% |
| COc1ccc(C2(c3ccc(OC)cc3)Sc3ccc(C(F)(F)F)cc3-n3cccc32)cc1 | > 5 µM | – | – | – | – | – |
| O=C1CC[C@@H]2[C@@H](c3ccccc3)Sc3ccccc3N12 | 0.00078 µM | 0.23 µM | 0.00029 µM | 20% | 37% | IC50 [15]: 20 µM; Decrease [16]: 66% |
| COc1ccc(C2Sc3ccccc3-n3c(CNc4ccc(F)cc4)ccc32)cc1 (stereo unspecified) | > 5 µM | – | – | – | – | – |
| CN(C)Cc1ccc2n1-c1ccccc1SC2(c1ccccc1)c1ccccc1 | – | – | – | 10% | 3.4% | EC50 [17]: 0.89 µM; Decrease [16]: 56% |
| COc1ccc(C2Sc3ccccc3-n3c(CN(C)CCc4ccc(OC)c(OC)c4)ccc32)cc1 (stereo unspecified) | – | 0.84 µM | – | 32% | 4% | Ki [4]: 0.0083 µM; Decrease [10]: 86% |
| Clc1ccc2c(c1)-n1cccc1C(c1ccccc1)(c1ccccc1)S2 | 4.35 µM | – | 1.63 µM | – | – | – |
| c1ccc(C2(c3ccccc3)Sc3ccccc3-n3cccc32)cc1 | 0.465 µM | – | 0.178 µM | – | – | – |
| CC(=O)OC1(c2ccccc2)Sc2ccccc2-n2cccc21 (stereo unspecified) | 4.7 µM | – | 1.83 µM | 33% | 36% | EC50 [18]: 0.38 µM; Decrease [8]: 86% |
| COc1ccc(C2Sc3ccccc3-n3c(CNCCc4ccc(OC)c(OC)c4)ccc32)cc1 (stereo unspecified) | – | 0.45 µM | – | 14% | – | Inhibition [6]: 16%; Decrease [10]: 82% |
| CC(=O)OC1(c2ccccc2)Sc2ccc(C(F)(F)F)cc2-n2cccc21 (stereo unspecified) | 0.065 µM | – | 0.024 µM | – | – | – |
| COc1ccc([C@@H]2Sc3ccccc3N(CCN(C)C)C(=O)[C@@H]2OC(C)=O)cc1 [DILTIAZEM] | – | 0.79 µM | – | 94% | 88% | ED30 [3]: 0.07 µM; Decrease [16]: 78% |

More lines, main results first:

| IC50 [1] | EC50 [7] | Ki [11] | Compound | Decrease [9] | inhibition at 100 µM [12] | other results |
| --- | --- | --- | --- | --- | --- | --- |
| 0.012 µM | – | – | CCC(C)NCc1ccc2n1-c1ccccc1SC2c1ccc(OC)cc1 (stereo unspecified) | – | – | Ki [2]: 0.0044 µM |
| 0.015 µM | 0.6 µM | – | CCC(C)NCc1ccc2n1-c1ccccc1SC2c1ccc(OC)cc1OC (stereo unspecified) | – | – | ED30 [3]: 0.42 µM; Ki [4]: 0.64 µM; Decrease [5]: 67%; Inhibition [6]: 18%; Decrease [8]: 85%; Ki [2]: 0.0055 µM |
| 2.16 µM | 0.73 µM | 0.809 µM | COc1ccc(C2(c3ccc(OC)cc3)Sc3ccccc3-n3c(CN(C)C)ccc32)cc1 | 48% | 12% | Decrease [10]: 78% |
| – | 0.56 µM | – | COc1ccc(C2Sc3ccccc3-n3c(CNCCc4ccc(OC)c(OC)c4)ccc32)c(OC)c1 (stereo unspecified) | 10% | – | Inhibition [6]: 9%; Decrease [8]: 83% |
| 0.082 µM | – | 0.031 µM | CN(C)Cc1ccc2n1-c1cccc(Cl)c1SC2(c1ccccc1)c1ccccc1 | – | – | Ki [4]: 0.026 µM |
| 2.06 µM | – | 0.772 µM | FC(F)(F)c1ccc2c(c1)-n1cccc1C(c1ccccc1)(c1ccccc1)S2 | – | – | – |
| 0.107 µM | – | 0.0401 µM | CN(C)Cc1ccc2n1-c1cc(C(F)(F)F)ccc1SC2(c1ccccc1)c1ccccc1 | – | – | – |
| > 5 µM | – | – | COc1ccc(C2Sc3ccccc3-n3c(CN4CCOCC4)ccc32)cc1 (stereo unspecified) | – | – | – |
| – | 0.15 µM | – | COc1ccc(C2Sc3ccccc3-n3c(CN(C)C)ccc32)c(OC)c1 (stereo unspecified) | – | – | Ki [4]: 0.16 µM; Decrease [5]: 20%; Inhibition [6]: 5%; Decrease [19]: 68% |
| – | 1.5 µM | – | CN(C)Cc1ccc2n1-c1ccccc1SC2c1ccccc1 (stereo unspecified) | 76% | 42% | Decrease [10]: 79%; ED30 [20]: 0.51 µM |
| – | 0.81 µM | – | COc1ccc(C2Sc3ccccc3-n3c(CN(C)C)ccc32)cc1 (stereo unspecified) | – | – | Ki [4]: 0.053 µM; Decrease [5]: 30%; inhibition at 100 µM [21]: 10%; Decrease [16]: 75% |
| 0.32 µM | – | 0.12 µM | Clc1cccc2c1SC(c1ccccc1)(c1ccccc1)c1cccn1-2 | – | – | – |
| 1.6 µM | 0.86 µM | – | COc1ccc(C2Sc3ccccc3-n3c(CN(C)CCc4ccc(OC)c(OC)c4)ccc32)c(OC)c1 (stereo unspecified) | 18% | – | Inhibition [6]: 10%; Decrease [8]: 62%; Ki [2]: 0.74 µM |
| 0.03 µM | – | 0.011 µM | COc1ccc(C2(OC(C)=O)Sc3ccccc3-n3cccc32)cc1 (stereo unspecified) | 70% | 11% | EC50 [18]: 0.24 µM; ED30 [22]: 2.3 µM; Decrease [16]: 71% |
| 0.198 µM | – | – | COc1ccc(CCN(C)Cc2ccc3n2-c2ccccc2SC3c2ccccc2)cc1OC (stereo unspecified) | – | – | Ki [2]: 0.074 µM |
| > 5 µM | – | – | COc1ccc(C2Sc3ccccc3-n3c(CNc4ccc(F)cc4)ccc32)c(OC)c1 (stereo unspecified) | – | – | – |

From ChEMBL document CHEMBL1128175, “Pyrrolo[2,1-c][1,4]benzothiazines: synthesis, structure-activity relationships, molecular modeling studies, and cardiovascular activity” (J Med Chem, 1995)
